From ChEMBL document CHEMBL1137141, “Synthesis of new coumarin 3-(N-aryl) sulfonamides and their anticancer activity” (2004)

What was measured:
Format in all cases: functional
K562 = assay: Concentration required to inhibit growth of K562 cells by 50% after 96h of treatment; conditions: Homo sapiens, K562, 96 h
Summary of the method: (§1)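 Cells (1 × 10⁵) were plated in 6-well dishes. Test agents were added 24 h later at five concentrations over a 2-log span (1–100 µM) and left on continuously for 96 h. Viable cells were counted by trypan blue exclusion on a hemacytometer and expressed as a percentage of DMSO-treated wells. GI50 was read from dose–response curves of % cells versus concentration.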

DLD-1 = assay: Concentration required to inhibit growth of DLD-1 cells by 50% after 96h of treatment; conditions: Homo sapiens, DLD-1, 96 h; summary of the method: as §1
BT-20 = assay: Concentration required to inhibit growth of BT20 cells by 50% after 96h of treatment; conditions: Homo sapiens, BT-20, 96 h; summary of the method: as §1
NCI-H157 = assay: Concentration required to inhibit growth of H157 cells by 50% after 96h of treatment; conditions: Homo sapiens, NCI-H157, 96 h; summary of the method: as §1
DU-145 = assay: Concentration required to inhibit growth of DU145 cells by 50% after 96h of treatment; conditions: Homo sapiens, DU-145, 96 h; summary of the method: as §1

Row | SMILES | GI50 (K562) [µM] | GI50 (DLD-1) [µM] | GI50 (BT-20) [µM] | GI50 (NCI-H157) [µM] | GI50 (DU-145) [µM]
1 | COc1ccc(NS(=O)(=O)c2cc3cc(Cl)ccc3oc2=O)cc1O | 51 | 82 | 65 | 76 | 42
2 | COc1ccc2oc(=O)c(S(=O)(=O)Nc3ccc(Br)cc3)cc2c1 | 27 | 38 | 18 | 32 | 25
3 | COc1ccc(NS(=O)(=O)c2cc3cc(Cl)ccc3oc2=O)cc1 | 23 | 32 | 27 | 28 | 22
4 | CCOc1cccc2cc(S(=O)(=O)Nc3ccc(Br)cc3)c(=O)oc12 | 58 | 85 | 64 | 74 | 52

Further compounds by falling GI50 (K562), results first:

Row | GI50 (K562) [µM] | GI50 (DLD-1) [µM] | GI50 (BT-20) [µM] | GI50 (NCI-H157) [µM] | GI50 (DU-145) [µM] | SMILES
5 | 48 | 78 | 52 | 74 | 57 | CCOc1cccc2cc(S(=O)(=O)Nc3ccc(OC)cc3)c(=O)oc12
6 | 44 | 92 | 68 | 78 | 56 | COc1ccc2oc(=O)c(S(=O)(=O)Nc3ccc(F)c(N)c3)cc2c1
7 | 42 | 80 | 54 | 72 | 48 | CCOc1cccc2cc(S(=O)(=O)Nc3ccc(F)c(N)c3)c(=O)oc12
8 | 16 | 14 | 12 | 15 | 12 | O=c1oc2c(Br)cccc2cc1S(=O)(=O)Nc1ccc(Br)cc1
9 | 14 | 20 | 16 | 18 | 15 | COc1ccc(NS(=O)(=O)c2cc3cccc(Br)c3oc2=O)cc1
10 | 11 | 18 | 17 | 16 | 14 | O=c1oc2c(Cl)cccc2cc1S(=O)(=O)Nc1ccc(Br)cc1
